{"source": "PubChem BioAssay AID588750", "about": "(Vanderbilt Specialized Chemistry Center, 2011)", "note": "A number with no mark means an inactive call.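 Rule for the calls: active = compounds with a dose-dependent response, reported with half-maximal potency and percent of the acetylcholine maximum; inactive = the rest.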", "data": [{"target": "Muscarinic acetylcholine receptor M3 (Rattus norvegicus) (UniProt P08483)", "assay": "rat M3 receptor positive allosteric modulation, dose response, selectivity assay for M4 PAM project, CHO cells, Fluo-4 calcium mobilization (AID 588750)", "settings": "CHO rat M3, Fluo-4 calcium mobilization; series mostly up to 30 µM; percent of ACh max: at the top concentration", "in_short": "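Material: CHO cells with stable rat M3 receptor. Probe or stimulus: acetylcholine at EC20, followed by acetylcholine at EC80. Doses: test compound in 0.3% DMSO final. Times: compound pre-incubation 144 s before ACh EC20, read at 37 °C. Technique: Fluo-4 AM calcium flux, kinetic fluorescence. Controls: 1 mM ACh maximum.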", "values": [{"smiles": "Cc1nc2sc(C(=O)NCc3ccncc3)c(N)c2c(C)c1Cl", "percent of ACh max": "16.7 [at 45.3 µM]"}, {"smiles": "Cc1nc2sc(C(=O)NCc3cccnc3)c(N)c2c(C)c1Cl", "percent of ACh max": "13.5 [at 45.3 µM]"}, {"smiles": "Cc1nc2sc(C(=O)NCc3ccncn3)c(N)c2c(C)c1Cl", "percent of ACh max": 17.7}, {"smiles": "Cc1nc2sc(C(=O)NCc3ccc4c(c3)OCO4)c(N)c2c(C)c1Cl", "percent of ACh max": "14.8 [at 36.8 µM]"}, {"smiles": "Cc1nc2sc(C(=O)NC3CC3)c(N)c2c(C)c1Cl", "percent of ACh max": 19.5}, {"smiles": "Cc1nc2sc(C(=O)NCc3cccc(F)c3F)c(N)c2c(C)c1Cl", "percent of ACh max": 15.9}, {"smiles": "Cc1nc2sc(C(=O)NCCc3ccncc3)c(N)c2c(C)c1Cl", "percent of ACh max": 19.2}, {"smiles": "Cc1nc2sc(C(=O)NCc3nccs3)c(N)c2c(C)c1Cl", "percent of ACh max": 20.6}, {"smiles": "Cc1nc2sc(C(=O)NCc3ccccc3)c(N)c2c(C)c1Cl", "percent of ACh max": "14.2 [at 37.4 µM]"}]}]}
